Test results from ChEMBL document CHEMBL1165965, “Synthesis and structure-activity relationships of 1,2,3,4-tetrahydropyrido[2,3-b]pyrazines as potent and selective inhibitors of the anaplastic lymphoma kinase” (Bioorg Med Chem, 2010).

Columns and labels:
[1] = target: Serine/threonine-protein kinase 33 (Homo sapiens) (UniProt Q9BYT3); experiment: Inhibition of STK33 at 1 uM
[2] = target: Casein kinase I isoform gamma-3 (Homo sapiens) (UniProt Q9Y6M4); experiment: Inhibition of CSNK1G3 at 1 uM
Summary of the method: (§1)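 Single-concentration screen using Ambit Bioscience KINOMEscan technology across a panel of 250–400 kinases. Per-kinase inhibition from this screen was summarized as S(90), the fraction of kinases inhibited by more than 90%.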

[3] = target: Activin receptor type-1-like (Homo sapiens) (UniProt P37023); experiment: Inhibition of ACVRL1 at 1 uM
Summary of the method: (§2)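 Ambit KINOMEscan screen at a single concentration across a 250–400 kinase panel, recorded as percent inhibition. Selectivity was expressed as S(90), the fraction of kinases inhibited >90%.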

[4] = target: Cyclin-dependent kinase 5 (Homo sapiens) (UniProt Q00535); experiment: Inhibition of CDK5 at 1 uM; summary of the method: as §2
[5] = target: Receptor tyrosine-protein kinase erbB-4 (Homo sapiens) (UniProt Q15303); experiment: Inhibition of ERBB4 at 1 uM; summary of the method: as §1
[6] = target: Activin receptor type-2A (Homo sapiens) (UniProt P27037); experiment: Inhibition of ACVR2A at 1 uM; summary of the method: as §2
[7] = target: T1, Serine/threonine-protein kinase RIO1 (Homo sapiens) (UniProt Q9BRS2); experiment: Inhibition of RIOK1 at 1 uM
T1 sequence (whole entry): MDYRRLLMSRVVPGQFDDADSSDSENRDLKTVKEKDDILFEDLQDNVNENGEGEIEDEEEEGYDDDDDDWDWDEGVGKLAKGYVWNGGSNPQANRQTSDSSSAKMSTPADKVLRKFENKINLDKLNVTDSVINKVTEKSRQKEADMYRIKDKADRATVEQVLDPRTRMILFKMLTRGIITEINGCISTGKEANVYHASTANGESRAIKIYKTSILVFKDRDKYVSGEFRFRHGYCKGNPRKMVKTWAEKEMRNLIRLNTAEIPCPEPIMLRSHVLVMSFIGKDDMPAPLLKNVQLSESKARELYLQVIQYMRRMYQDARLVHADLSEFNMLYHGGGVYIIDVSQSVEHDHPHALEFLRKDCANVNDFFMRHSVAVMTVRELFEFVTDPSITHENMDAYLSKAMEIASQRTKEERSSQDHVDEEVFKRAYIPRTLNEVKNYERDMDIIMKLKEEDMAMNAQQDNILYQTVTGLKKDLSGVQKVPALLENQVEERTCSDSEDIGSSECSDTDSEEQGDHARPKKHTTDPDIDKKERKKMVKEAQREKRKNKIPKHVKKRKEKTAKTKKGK

[8] = Inhibition of FLT3 ITD mutant at 1 uM
Summary of the method: (§3)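 Single-concentration screen on the Ambit KINOMEscan platform, run against a panel of 250–400 kinases. Per-kinase inhibition was also summarized as S(90), the fraction of kinases inhibited by more than 90%.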

[9] = target: T2, Mitogen-activated protein kinase kinase kinase 2 (Homo sapiens) (UniProt Q9Y2U5); experiment: Inhibition of MAP3K2 at 1 uM
T2 sequence (whole entry): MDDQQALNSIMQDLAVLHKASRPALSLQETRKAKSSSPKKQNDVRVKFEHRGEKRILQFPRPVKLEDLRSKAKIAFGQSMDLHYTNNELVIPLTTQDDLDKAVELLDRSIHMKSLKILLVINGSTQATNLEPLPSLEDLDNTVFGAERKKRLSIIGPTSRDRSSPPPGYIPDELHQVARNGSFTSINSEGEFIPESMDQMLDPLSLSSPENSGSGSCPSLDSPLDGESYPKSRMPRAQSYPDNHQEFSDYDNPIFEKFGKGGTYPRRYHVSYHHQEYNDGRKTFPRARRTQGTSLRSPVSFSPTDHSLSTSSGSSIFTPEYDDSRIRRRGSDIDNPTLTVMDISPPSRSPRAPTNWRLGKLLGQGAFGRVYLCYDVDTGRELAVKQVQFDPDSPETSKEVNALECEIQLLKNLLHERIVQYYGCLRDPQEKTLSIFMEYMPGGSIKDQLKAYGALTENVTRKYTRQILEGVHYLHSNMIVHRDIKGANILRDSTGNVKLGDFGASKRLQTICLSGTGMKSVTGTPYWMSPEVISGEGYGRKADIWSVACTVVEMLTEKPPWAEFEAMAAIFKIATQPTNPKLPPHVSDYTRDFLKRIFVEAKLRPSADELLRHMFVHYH

[10] = target: Cyclin-dependent kinase 16 (Homo sapiens) (UniProt Q00536); experiment: Inhibition of PCTK1 at 1 uM
[11] = target: T3, Serine/threonine-protein kinase Nek2 (Homo sapiens) (UniProt P51955); experiment: Inhibition of NEK2 at 1 uM
T3 sequence (whole entry): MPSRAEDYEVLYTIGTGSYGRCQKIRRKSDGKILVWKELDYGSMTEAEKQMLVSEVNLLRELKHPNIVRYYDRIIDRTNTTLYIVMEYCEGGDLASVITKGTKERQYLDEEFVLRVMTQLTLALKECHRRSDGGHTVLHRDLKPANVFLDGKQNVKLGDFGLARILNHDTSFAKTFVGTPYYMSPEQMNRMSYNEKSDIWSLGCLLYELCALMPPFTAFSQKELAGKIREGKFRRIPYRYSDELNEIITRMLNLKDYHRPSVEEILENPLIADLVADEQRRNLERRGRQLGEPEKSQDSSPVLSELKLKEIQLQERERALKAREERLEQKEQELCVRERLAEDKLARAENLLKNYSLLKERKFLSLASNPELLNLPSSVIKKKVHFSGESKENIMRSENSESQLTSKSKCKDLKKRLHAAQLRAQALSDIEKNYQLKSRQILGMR

[12] = target: Leukocyte tyrosine kinase receptor (Homo sapiens) (UniProt P29376); experiment: Inhibition of LTK at 1 uM; summary of the method: as §3
[13] = target: T4, Dual specificity mitogen-activated protein kinase kinase 6 (Homo sapiens) (UniProt P52564); experiment: Inhibition of MEK6 at 1 uM
T4 sequence (whole entry): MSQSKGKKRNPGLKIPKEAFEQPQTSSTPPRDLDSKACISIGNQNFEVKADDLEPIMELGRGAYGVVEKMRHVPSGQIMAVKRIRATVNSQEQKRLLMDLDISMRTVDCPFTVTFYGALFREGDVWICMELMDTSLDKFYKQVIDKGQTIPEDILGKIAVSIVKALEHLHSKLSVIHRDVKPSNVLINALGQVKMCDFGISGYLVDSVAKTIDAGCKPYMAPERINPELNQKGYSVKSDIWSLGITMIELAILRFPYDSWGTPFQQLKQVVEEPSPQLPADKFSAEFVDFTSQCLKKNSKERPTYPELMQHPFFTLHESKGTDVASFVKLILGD
Summary of the method: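 Kinase-panel screen using KINOMEscan technology, with 250–400 kinases per panel. Each compound was tested at a single concentration, and inhibition of each kinase was recorded. Selectivity was summarised as S(90), the fraction of kinases inhibited by more than 90%.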

[14] = target: Epidermal growth factor receptor (Homo sapiens) (UniProt P04626+P00533+Q15303+P21860); experiment: Inhibition of EGFR L747-E749del, A750P mutant at 1 uM; format: protein assay; summary of the method: as §1

Chain of Receptor tyrosine-protein kinase erbB-4 (Homo sapiens) (Q15303 whole entry): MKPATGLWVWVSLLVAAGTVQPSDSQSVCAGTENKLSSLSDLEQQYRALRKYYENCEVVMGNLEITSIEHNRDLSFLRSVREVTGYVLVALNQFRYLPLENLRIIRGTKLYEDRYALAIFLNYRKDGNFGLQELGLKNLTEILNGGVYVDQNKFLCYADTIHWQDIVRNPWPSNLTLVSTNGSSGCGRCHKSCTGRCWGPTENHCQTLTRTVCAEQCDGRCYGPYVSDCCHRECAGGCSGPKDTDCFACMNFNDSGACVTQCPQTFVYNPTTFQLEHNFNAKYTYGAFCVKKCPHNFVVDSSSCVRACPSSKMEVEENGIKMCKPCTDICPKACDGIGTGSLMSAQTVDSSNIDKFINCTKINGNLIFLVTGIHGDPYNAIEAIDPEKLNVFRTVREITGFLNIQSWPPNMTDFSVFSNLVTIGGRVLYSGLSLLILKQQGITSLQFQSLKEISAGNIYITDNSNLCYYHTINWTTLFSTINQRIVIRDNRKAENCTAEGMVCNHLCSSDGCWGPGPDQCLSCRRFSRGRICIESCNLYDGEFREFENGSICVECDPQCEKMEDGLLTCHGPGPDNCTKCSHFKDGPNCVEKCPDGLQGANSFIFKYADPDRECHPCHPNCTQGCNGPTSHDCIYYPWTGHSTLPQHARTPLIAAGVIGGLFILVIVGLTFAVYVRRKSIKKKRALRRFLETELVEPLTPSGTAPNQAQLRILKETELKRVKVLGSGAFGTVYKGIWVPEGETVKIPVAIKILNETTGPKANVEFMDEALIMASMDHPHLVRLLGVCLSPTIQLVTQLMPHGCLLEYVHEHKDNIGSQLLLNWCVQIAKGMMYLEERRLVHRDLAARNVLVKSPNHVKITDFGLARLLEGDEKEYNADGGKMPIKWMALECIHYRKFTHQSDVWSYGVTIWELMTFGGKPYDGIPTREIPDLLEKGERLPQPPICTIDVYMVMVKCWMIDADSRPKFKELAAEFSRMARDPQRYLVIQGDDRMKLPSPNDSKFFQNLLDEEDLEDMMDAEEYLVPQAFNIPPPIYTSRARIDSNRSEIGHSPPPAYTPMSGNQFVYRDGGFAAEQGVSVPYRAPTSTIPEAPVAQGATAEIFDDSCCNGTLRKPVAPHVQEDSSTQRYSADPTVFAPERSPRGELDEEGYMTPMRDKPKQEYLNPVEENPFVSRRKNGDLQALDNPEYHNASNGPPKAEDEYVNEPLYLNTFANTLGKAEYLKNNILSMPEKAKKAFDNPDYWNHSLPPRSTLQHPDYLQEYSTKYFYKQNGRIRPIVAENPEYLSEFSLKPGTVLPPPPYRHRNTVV
Chain of Casein kinase I isoform gamma-3 (Homo sapiens) (Q9Y6M4 whole entry, looked up, canonical isoform): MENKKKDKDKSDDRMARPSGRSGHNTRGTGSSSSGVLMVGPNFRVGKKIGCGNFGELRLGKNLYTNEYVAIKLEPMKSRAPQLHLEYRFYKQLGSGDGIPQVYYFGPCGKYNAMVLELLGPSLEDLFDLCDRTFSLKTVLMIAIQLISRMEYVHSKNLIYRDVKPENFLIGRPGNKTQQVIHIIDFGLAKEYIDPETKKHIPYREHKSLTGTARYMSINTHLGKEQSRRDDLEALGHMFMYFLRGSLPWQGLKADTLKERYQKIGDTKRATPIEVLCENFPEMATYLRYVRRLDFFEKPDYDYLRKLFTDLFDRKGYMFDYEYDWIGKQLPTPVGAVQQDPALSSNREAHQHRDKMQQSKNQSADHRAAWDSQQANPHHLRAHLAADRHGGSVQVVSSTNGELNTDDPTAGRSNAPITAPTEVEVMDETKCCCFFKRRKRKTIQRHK
Chain of Serine/threonine-protein kinase 33 (Homo sapiens) (Q9BYT3 whole entry, looked up, canonical isoform): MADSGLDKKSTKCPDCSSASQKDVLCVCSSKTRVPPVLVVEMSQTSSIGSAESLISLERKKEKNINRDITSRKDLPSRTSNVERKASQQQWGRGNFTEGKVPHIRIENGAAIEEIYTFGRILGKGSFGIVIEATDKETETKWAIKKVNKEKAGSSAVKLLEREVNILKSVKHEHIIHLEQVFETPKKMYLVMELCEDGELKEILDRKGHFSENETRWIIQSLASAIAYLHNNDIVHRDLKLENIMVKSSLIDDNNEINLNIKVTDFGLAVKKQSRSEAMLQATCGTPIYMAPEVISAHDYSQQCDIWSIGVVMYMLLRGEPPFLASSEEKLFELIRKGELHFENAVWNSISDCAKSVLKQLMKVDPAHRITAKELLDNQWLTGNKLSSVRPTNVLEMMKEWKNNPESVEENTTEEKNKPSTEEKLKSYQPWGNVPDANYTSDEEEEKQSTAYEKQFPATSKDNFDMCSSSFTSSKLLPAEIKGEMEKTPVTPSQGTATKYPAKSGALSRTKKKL
Chain of Activin receptor type-1-like (Homo sapiens) (P37023 whole entry): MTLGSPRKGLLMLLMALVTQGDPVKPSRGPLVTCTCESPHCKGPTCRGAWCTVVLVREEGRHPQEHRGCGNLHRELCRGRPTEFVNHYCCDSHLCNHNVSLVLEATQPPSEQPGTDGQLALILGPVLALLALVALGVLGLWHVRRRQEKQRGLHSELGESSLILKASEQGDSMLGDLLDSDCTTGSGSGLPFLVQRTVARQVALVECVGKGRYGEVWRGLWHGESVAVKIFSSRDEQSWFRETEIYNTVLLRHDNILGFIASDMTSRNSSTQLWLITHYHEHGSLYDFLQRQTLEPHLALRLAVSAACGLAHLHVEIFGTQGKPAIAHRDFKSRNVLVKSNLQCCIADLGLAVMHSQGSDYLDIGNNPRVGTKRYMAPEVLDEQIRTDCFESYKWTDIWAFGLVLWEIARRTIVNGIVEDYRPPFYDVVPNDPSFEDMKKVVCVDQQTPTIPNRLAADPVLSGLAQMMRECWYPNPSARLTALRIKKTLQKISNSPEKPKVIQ
Chain of Leukocyte tyrosine kinase receptor (Homo sapiens) (P29376 whole entry): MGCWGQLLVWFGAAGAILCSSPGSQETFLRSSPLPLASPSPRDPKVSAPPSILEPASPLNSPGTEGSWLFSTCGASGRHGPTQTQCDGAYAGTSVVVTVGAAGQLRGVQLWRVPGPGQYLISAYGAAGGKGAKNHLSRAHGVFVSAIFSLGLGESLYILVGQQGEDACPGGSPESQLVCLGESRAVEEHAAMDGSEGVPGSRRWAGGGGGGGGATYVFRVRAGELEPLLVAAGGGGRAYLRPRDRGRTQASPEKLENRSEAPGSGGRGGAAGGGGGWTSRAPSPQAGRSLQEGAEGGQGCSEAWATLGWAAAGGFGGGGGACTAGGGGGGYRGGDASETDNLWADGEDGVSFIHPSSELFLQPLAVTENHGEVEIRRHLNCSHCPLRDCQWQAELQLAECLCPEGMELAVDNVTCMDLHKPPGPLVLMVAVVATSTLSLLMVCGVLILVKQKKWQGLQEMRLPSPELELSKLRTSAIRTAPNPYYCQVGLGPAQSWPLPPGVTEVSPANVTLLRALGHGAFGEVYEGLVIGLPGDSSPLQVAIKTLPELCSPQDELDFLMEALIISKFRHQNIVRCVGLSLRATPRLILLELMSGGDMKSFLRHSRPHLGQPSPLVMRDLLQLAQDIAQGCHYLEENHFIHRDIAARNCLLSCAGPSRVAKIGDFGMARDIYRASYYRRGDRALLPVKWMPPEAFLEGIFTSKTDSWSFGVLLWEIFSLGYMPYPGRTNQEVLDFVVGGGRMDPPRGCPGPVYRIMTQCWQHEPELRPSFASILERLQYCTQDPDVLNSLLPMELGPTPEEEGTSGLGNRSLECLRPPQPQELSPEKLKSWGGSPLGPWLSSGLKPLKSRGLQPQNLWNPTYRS
Chain of Cyclin-dependent kinase 5 (Homo sapiens) (Q00535 whole entry, looked up): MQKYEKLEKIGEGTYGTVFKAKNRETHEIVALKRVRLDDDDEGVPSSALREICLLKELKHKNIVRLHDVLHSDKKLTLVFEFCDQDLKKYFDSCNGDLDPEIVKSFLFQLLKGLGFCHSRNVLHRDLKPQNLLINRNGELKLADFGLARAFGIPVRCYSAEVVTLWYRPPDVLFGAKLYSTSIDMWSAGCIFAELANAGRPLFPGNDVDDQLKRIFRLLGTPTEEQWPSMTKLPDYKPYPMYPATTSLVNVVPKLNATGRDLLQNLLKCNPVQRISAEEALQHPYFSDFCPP
Chain of Cyclin-dependent kinase 16 (Homo sapiens) (Q00536 whole entry): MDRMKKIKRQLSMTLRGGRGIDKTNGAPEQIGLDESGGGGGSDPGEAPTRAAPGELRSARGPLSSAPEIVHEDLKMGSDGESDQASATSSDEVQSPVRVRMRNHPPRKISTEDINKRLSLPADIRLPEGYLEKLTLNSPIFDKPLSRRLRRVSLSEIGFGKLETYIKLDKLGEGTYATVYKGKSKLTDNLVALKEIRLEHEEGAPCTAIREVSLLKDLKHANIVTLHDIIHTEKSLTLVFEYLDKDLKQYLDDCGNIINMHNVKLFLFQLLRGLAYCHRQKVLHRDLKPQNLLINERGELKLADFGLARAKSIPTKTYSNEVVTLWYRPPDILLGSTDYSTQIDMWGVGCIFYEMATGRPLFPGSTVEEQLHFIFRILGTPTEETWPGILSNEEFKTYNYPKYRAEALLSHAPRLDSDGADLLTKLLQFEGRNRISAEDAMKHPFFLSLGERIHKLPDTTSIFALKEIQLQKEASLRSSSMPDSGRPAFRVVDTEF
Chain of Activin receptor type-2A (Homo sapiens) (P27037 whole entry): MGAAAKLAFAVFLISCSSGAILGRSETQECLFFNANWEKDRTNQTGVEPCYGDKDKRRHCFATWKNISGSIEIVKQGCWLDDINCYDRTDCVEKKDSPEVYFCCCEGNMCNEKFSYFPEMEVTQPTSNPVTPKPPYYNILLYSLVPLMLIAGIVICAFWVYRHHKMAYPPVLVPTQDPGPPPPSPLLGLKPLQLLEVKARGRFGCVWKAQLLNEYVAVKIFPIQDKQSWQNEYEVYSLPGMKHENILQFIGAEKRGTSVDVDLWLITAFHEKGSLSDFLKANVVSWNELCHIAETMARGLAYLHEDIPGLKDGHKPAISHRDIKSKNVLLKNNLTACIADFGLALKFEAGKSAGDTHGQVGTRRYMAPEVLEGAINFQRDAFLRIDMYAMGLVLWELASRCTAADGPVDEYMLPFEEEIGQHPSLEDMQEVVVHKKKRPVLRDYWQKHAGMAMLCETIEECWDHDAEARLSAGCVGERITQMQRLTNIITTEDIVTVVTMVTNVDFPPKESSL

Row | SMILES | inhibition [1] | inhibition [2] | inhibition [3] | inhibition [4] | inhibition [5] | inhibition [6] | inhibition [7] | inhibition [8] | inhibition [9] | inhibition [10] | inhibition [11] | inhibition [12] | inhibition [13] | inhibition [14]
1 | CN1CCN(c2ccc(-c3cnc4c(c3)N(Cc3cc(F)ccc3F)CCN4)cn2)CC1 | < 50% | < 50% | < 50% | < 50% | < 50% | < 50% | < 50% | < 50% | < 50% | < 50% | < 50% | 96.8% | < 50% | < 50%
2 | O=C(c1ccc(-c2cnc3c(c2)N(Cc2cc(Cl)ccc2C(F)(F)F)CCN3)cc1)N1CCC(N2CCCC2)CC1 | 79.8% | < 50% | < 50% | < 50% | < 50% | < 50% | < 50% | < 50% | – | < 50% | < 50% | 80.7% | < 50% | < 50%
3 | O=C(c1ccc(-c2cnc3c(c2)N(Cc2cc(Cl)ccc2C(F)(F)F)CCN3)cc1)N1CCCCC1 | – | < 50% | < 50% | < 50% | < 50% | < 50% | < 50% | < 50% | – | < 50% | < 50% | 89.3% | < 50% | < 50%
4 | CN1CCN(c2ccc(-c3cnc4c(c3)N(Cc3c(F)ccc(F)c3Cl)CCN4)cn2)CC1 | < 50% | < 50% | < 50% | < 50% | < 50% | < 50% | < 50% | < 50% | < 50% | < 50% | < 50% | 97% | < 50% | < 50%
5 | COC1CCN(C(=O)c2ccc(-c3cnc4c(c3)N(Cc3cc(Cl)ccc3C(F)(F)F)CCN4)cc2)CC1 | – | < 50% | < 50% | < 50% | < 50% | < 50% | < 50% | < 50% | – | < 50% | < 50% | 95.5% | < 50% | < 50%
6 | O=C(O)c1ccc(-c2cnc3c(c2)N(Cc2cc(Cl)ccc2C(F)(F)F)CCN3)cc1 | – | < 50% | < 50% | < 50% | < 50% | < 50% | < 50% | < 50% | – | < 50% | < 50% | 92.7% | 93% | < 50%
7 | CC(=O)N1CCN(c2cc(-c3cnc4c(c3)N(Cc3cc(Cl)ccc3C(F)(F)F)CCN4)ccn2)CC1 | < 50% | < 50% | < 50% | < 50% | < 50% | < 50% | < 50% | < 50% | 81% | < 50% | < 50% | 99% | < 50% | < 50%
8 | FC(F)(F)c1ccc(Cl)cc1CN1CCNc2ncc(-c3ccnc(N4CCNCC4)c3)cc21 | < 50% | < 50% | < 50% | < 50% | < 50% | < 50% | < 50% | 74% | 93% | < 50% | < 50% | 100% | < 50% | < 50%
9 | CN1CCN(c2ccc(-c3cnc4c(c3)N(Cc3cc(Cl)ccc3C(F)(F)F)CCN4)cn2)CC1 | < 50% | < 50% | < 50% | < 50% | < 50% | < 50% | < 50% | 90% | 74% | < 50% | < 50% | 99% | < 50% | < 50%
10 | CN1CCN(c2ccc(-c3cnc4c(c3)N(Cc3cc(Cl)ccc3Cl)CCN4)cn2)CC1 | < 50% | < 50% | < 50% | < 50% | < 50% | < 50% | < 50% | < 50% | < 50% | < 50% | < 50% | 97% | < 50% | < 50%
